Assay results reported in ChEMBL document CHEMBL1811800, “The discovery of long-acting saligenin β₂ adrenergic receptor agonists incorporating hydantoin or uracil rings” (Bioorg Med Chem, 2011).
pEC50: −log10 of the molar value.

Columns and labels:
[1] = biological target: Beta-3 adrenergic receptor (Homo sapiens, UniProt P13945); assay: Agonist activity at human adrenergic beta3 receptor expressed in CHO cells assessed as cAMP accumulation; type: functional, cell-based
[2] = biological target: Beta-1 adrenergic receptor (Homo sapiens, UniProt P08588); assay: Agonist activity at human adrenergic beta1 receptor expressed in CHO cells assessed as cAMP accumulation; type: functional, cell-based
Chain of Beta-1 adrenergic receptor (P08588 whole entry): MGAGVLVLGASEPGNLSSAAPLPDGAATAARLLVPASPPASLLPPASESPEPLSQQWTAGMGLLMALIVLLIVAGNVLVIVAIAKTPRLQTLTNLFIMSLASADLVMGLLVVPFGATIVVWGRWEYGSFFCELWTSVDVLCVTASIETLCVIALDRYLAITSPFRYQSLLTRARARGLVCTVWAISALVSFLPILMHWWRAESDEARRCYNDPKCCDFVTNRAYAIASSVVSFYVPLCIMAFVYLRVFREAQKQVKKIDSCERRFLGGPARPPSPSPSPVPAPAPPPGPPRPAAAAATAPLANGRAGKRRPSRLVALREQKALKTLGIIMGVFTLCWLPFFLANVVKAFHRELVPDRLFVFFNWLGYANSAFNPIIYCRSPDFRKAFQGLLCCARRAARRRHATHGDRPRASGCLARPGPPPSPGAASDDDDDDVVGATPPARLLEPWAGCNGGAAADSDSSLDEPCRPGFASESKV

[3] = biological target: Beta-2 adrenergic receptor (Homo sapiens, UniProt P07550); assay: Agonist activity at human adrenergic beta2 receptor expressed in CHO cells assessed as cAMP accumulation; type: functional, cell-based
Chain of Beta-2 adrenergic receptor (Homo sapiens, UniProt P07550) (P07550 whole entry): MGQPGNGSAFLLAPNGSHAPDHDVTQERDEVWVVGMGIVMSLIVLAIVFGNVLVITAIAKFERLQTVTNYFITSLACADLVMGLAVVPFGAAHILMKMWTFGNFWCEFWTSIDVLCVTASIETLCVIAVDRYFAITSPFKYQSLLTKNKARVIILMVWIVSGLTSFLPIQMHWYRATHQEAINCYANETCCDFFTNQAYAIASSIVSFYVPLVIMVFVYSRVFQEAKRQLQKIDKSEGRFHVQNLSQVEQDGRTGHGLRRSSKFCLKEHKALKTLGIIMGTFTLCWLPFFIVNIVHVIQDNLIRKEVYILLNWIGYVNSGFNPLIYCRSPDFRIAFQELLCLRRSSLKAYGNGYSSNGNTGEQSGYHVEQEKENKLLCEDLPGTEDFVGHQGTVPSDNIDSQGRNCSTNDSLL

Cavia porcellus [4] = assay: Bronchodilatory activity against histamine-induced bronchospasm in guinea pig administered via nebulizer; type: functional
Procedure, shortened: (§1)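 Guinea pigs; agonist given as nebulised solution in dimethyl acetamide-saline vehicle at EC90 dose or 10-fold EC90 dose. Duration expressed as time to 50% recovery.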

[5] = Oral bioavailability in Beagle dog at 0.25 mg/kg by LC-MS/MS; type: ADME, organism-based, Canis lupus familiaris; settings: in vivo
Procedure, shortened: (§2)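 Female beagle dogs (n = 2), fasted 18 h, crossover design. Oral 0.25 mg base/kg by gavage in DMSO-PEG 200-distilled water (5:30:65); iv 0.052 mg base/kg via cephalic vein in DMSO-PEG 200-saline (10:45:45). Jugular blood sampled 0.03 (iv only) to 8 h. Plasma assayed by LC–MS/MS; noncompartmental parameters.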

[6] = Cmax in Beagle dog at 0.25 mg/kg, po by LC-MS/MS; type: ADME, organism-based, Canis lupus familiaris; set-up: dose 0.25 mg/kg, route oral; settings: in vivo; procedure, shortened: as §2
[7] = Half life in Beagle dog at 0.052 mg/kg, iv by LC-MS/MS; type: ADME, organism-based, Canis lupus familiaris; set-up: dose 0.052 mg/kg, route intravenous; settings: in vivo; procedure, shortened: as §2
[8] = Volume of distribution at steady state in Beagle dog at 0.052 mg/kg, iv by LC-MS/MS; type: ADME, organism-based, Canis lupus familiaris; set-up: dose 0.052 mg/kg, route intravenous; settings: in vivo, read-out: Vdss; procedure, shortened: as §2
[9] = Plasma clearance in Beagle dog at 0.052 mg/kg, iv by LC-MS/MS; type: ADME, organism-based, Canis lupus familiaris; set-up: dose 0.052 mg/kg, route intravenous; procedure, shortened: as §2
[10] = Oral bioavailability in Han Wistar rat at 2.0 mg/kg by LC-MS/MS; type: ADME, organism-based; settings: in vivo
Procedure, shortened: (§3)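 Male Han Wistar rats, fasted 18 h. Oral dose 2.0 mg base/kg by gavage in DMSO-PEG 200-distilled water (5:30:65); iv dose 0.25 mg base/kg via tail vein in DMSO-PEG 200-saline (10:45:45). Blood sampled 0.03 (iv only) to 8 h post dose, n = 2 animals/time-point. Plasma assayed by LC–MS/MS; parameters from noncompartmental analysis.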

[11] = Volume of distribution at steady state in Han Wistar rat at 0.25 mg/kg, iv by LC-MS/MS; type: ADME, organism-based; set-up: dose 0.25 mg/kg, route intravenous; settings: in vivo, read-out: Vdss; procedure, shortened: as §3
[12] = Half life in Han Wistar rat at 0.25 mg/kg, iv by LC-MS/MS; type: ADME, organism-based; set-up: dose 0.25 mg/kg, route intravenous; settings: in vivo; procedure, shortened: as §3
[13] = Plasma clearance in Han Wistar rat at 0.25 mg/kg, iv by LC-MS/MS; type: ADME, organism-based; set-up: dose 0.25 mg/kg, route intravenous; procedure, shortened: as §3
[14] = biological target: Beta-2 adrenergic receptor (Cavia porcellus, UniProt Q8K4Z4); assay: Agonist activity at adrenergic beta2 receptor in guinea pig trachea assessed as inhibition of electrically-stimulated contraction; type: functional
Chain of Beta-2 adrenergic receptor (Cavia porcellus, UniProt Q8K4Z4) (Q8K4Z4 whole entry): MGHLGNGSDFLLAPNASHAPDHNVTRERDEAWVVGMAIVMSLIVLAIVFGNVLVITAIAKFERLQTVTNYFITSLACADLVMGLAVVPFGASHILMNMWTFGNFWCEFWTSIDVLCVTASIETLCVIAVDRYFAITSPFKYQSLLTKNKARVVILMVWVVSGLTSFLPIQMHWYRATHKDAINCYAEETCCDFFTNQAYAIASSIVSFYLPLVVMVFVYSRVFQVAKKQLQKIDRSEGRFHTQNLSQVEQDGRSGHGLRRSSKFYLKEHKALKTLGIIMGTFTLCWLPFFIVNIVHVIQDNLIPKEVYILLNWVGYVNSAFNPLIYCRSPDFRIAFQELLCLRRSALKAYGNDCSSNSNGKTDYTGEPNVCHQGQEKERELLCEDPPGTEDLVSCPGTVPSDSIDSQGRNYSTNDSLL

Liver microsomes [15] = assay: Metabolic stability in human liver microsomes with 125 pmol/mL P450 assessed as compound turnover ratio at 5 uM after 30 mins by LC-MS method relative to verapamil; type: ADME, Microsome; settings: 0.5 h
Cavia porcellus [16] = assay: Bronchodilatory activity against histamine-induced bronchospasm in guinea pig assessed as time taken for 50% recovery of bronchospasm at EC90 administered via nebulizer; type: functional; procedure, shortened: as §1
Cavia porcellus [17] = assay: Bronchodilatory activity against histamine-induced bronchospasm in guinea pig assessed as time taken for 50% recovery of bronchospasm at 10-fold EC90 administered via nebulizer; type: functional; procedure, shortened: as §1
[18] = Stability of the compound in solid state at 4 degC after 18 days; type: physicochemical; settings: 432 h
Liver microsomes [19] = assay: Metabolic stability of the compound in human liver microsomes assessed as formation of N-({[3-(4-{[6-({(2R)-2-Hydroxy-2-[4-hydroxy-3-(hydroxy methyl)phenyl]ethyl}amino) hexyl]oxy}butyl)phenyl]amino} carbonyl)glycine acetate; type: ADME, Microsome
Procedure, shortened: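 Incubated at 25 µM with human liver microsomes (and hepatocytes). Samples mixed with equal volume acetonitrile, centrifuged; supernatant analysed by reverse-phase gradient LC with electrospray MS detection for metabolites.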

[20] = Stability of the compound in methanol assessed as formation of methyl ester of N-({[3-(4-{[6-({(2R)-2-Hydroxy-2-[4-hydroxy-3-(hydroxy methyl)phenyl]ethyl}amino) hexyl]oxy}butyl)phenyl]amino} carbonyl)glycine acetate

Chain of Beta-3 adrenergic receptor (P13945 whole entry): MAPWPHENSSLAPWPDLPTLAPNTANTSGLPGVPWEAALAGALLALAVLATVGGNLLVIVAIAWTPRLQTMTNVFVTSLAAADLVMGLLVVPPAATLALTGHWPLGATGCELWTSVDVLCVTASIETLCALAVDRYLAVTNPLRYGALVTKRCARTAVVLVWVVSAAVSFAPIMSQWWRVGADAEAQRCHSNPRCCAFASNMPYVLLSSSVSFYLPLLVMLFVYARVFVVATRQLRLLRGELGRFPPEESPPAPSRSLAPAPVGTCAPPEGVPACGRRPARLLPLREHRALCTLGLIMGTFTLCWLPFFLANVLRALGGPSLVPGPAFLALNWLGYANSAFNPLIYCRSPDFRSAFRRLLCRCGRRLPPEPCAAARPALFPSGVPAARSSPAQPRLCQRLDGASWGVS

## O=c1ccn(-c2cccc(CCCCOCCCCCCNC[C@H](O)c3ccc(O)c(CO)c3)c2)c(=O)[nH]1
[1]
  pEC50: 7.30
[2]
  pEC50: 7.30
[3]
  pEC50: 8.90

## CC(=O)O.O=C1CNC(=O)N1c1cccc(CCCCOCCCCCCNC[C@H](O)c2ccc(O)c(CO)c2)c1
Cavia porcellus [4]
  EC90: 25000 nM
[5]
  bioavailability: 5%
[6]
  Cmax: 12 ng/mL
[7]
  half-life: 2 h
[8]
  Vd: 0.8 L/kg
[9]
  clearance: 13 mL/min/kg
[10]
  bioavailability: 2%
[11]
  Vd: 2 L/kg
[12]
  half-life: 0.3 h
[13]
  clearance: 120 mL/min/kg
[14]
  pEC50: 9.10
Liver microsomes [15]
  Ratio: 0.86
[1]
  pEC50: 7.00
[2]
  pEC50: 7.10
[3]
  pEC50: 9.20
Cavia porcellus [16]
  Time: 12 h
Cavia porcellus [17]
  Time: 18 h
[18]
  Stability: Unstable
Liver microsomes [19]
  Stability: Unstable
[20]
  Stability: Unstable

## CC(=O)O.O=C1CNC(=O)N1c1ccc(CCCCOCCCCCCNC[C@H](O)c2ccc(O)c(CO)c2)cc1
Liver microsomes [15]
  Ratio: 0.3
[1]
  pEC50: 7.50
[2]
  pEC50: 7.10
[3]
  pEC50: 8.70

## O=C1CNC(=O)N1c1ccccc1CCCCOCCCCCCNC[C@H](O)c1ccc(O)c(CO)c1
Liver microsomes [15]
  Ratio: 0.46
[1]
  pEC50: 6.70
[2]
  pEC50: 6.70
[3]
  pEC50: 8.60

## CC(=O)O.CC1(C)NC(=O)N(c2cccc(CCCCOCCCCCCNC[C@H](O)c3ccc(O)c(CO)c3)c2)C1=O
Liver microsomes [15]
  Ratio: 0.48
[1]
  pEC50: 7.20
[2]
  pEC50: 6.70
[3]
  pEC50: 9.10

## CC(=O)O.O=C1CN(c2cccc(CCCCOCCCCCCNC[C@H](O)c3ccc(O)c(CO)c3)c2)C(=O)N1
[14]
  pEC50: 8.60
Liver microsomes [15]
  Ratio: 0.4
[1]
  pEC50: 6.50
[2]
  pEC50: 6.70
[3]
  pEC50: 8.60

## CC(=O)O.O=C1CNC(=O)N1Cc1cccc(CCCCOCCCCCCNC[C@H](O)c2ccc(O)c(CO)c2)c1
Liver microsomes [15]
  Ratio: 1.62
[1]
  pEC50: 7.40
[2]
  pEC50: 6.90
[3]
  pEC50: 8.90

## CC(=O)O.O=C1CN(Cc2cccc(CCCCOCCCCCCNC[C@H](O)c3ccc(O)c(CO)c3)c2)C(=O)N1
Liver microsomes [15]
  Ratio: 0.75
[1]
  pEC50: 7.20
[2]
  pEC50: 7.10
[3]
  pEC50: 9.20

## O=C1NC(=O)N(Cc2cccc(CCCCOCCCCCCNC[C@H](O)c3ccc(O)c(CO)c3)c2)C1=O
[1]
  pEC50: 7.60
[2]
  pEC50: 7.30
[3]
  pEC50: 9.10

## CC(=O)O.NC(=O)CN1C(=O)CN(c2cccc(CCCCOCCCCCCNC[C@H](O)c3ccc(O)c(CO)c3)c2)C1=O
Liver microsomes [15]
  Ratio: 0.91
[1]
  pEC50: 7.10
[2]
  pEC50: 6.80
[3]
  pEC50: 9.60

## O=c1cc[nH]c(=O)n1-c1cccc(CCCCOCCCCCCNC[C@H](O)c2ccc(O)c(CO)c2)c1 [listing 1 of 2 here]
[1]
  pEC50: 6.40
[2]
  pEC50: 6.60
[3]
  pEC50: 9.10

## O=c1cc[nH]c(=O)n1-c1cccc(CCCCOCCCCCCNC[C@H](O)c2ccc(O)c(CO)c2)c1 [listing 2 of 2 here]
[14]
  pEC50: 9.70

## O=C(O)CNC(=O)Nc1cccc(CCCCOCCCCCCNC[C@H](O)c2ccc(O)c(CO)c2)c1 [listing 1 of 2 here]
Liver microsomes [15]
  Ratio: 0.55
[1]
  pEC50: 7.00
[2]
  pEC50: 6.90
[3]
  pEC50: 9.00

## O=C(O)CNC(=O)Nc1cccc(CCCCOCCCCCCNC[C@H](O)c2ccc(O)c(CO)c2)c1 [listing 2 of 2 here]
[14]
  pEC50: 9.00

## OCc1cc(C(O)CNCCCCCCOCCCCc2ccccc2)ccc1O (stereo unspecified) [SALMETEROL]
Cavia porcellus [4]
  EC90: 50000 nM
[14]
  pEC50: 8.30
